# Results reported in article PMC9435035 (ACS Omega, 2022).
# Experiments:
# [1] = target: α-glucosidase (Saccharomyces cerevisiae, UniProt P53341); experiment: α-glucosidase inhibitory activity; format: biochemical; settings: read-out: glucosidase inhibition IC50 ± SEM; mean ± SEM
# [2] = system: streptozotocin-induced diabetic Wistar rats; experiment: antidiabetic activity: blood glucose in STZ-induced diabetes; format: in vivo, Wistar albino rats
# Outline: (§1)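 Male Wistar albino rats (170–200 g, 8–10 weeks), fasted overnight, given STZ 50 mg/kg i.p. in 0.1 M citrate buffer, then 10% glucose for 3 days. Tail-vein glucose by glucometer at 72 h; >250 mg/dL counted as diabetic. Body weight and blood glucose on days 1, 7, 14, 21 and 28. Means ± SEM, one-way ANOVA with Dunnett's test.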
# [3] = body weight of STZ-induced diabetic rats; format: in vivo, Wistar albino rats; settings: for body weight, day 1: day 1, in g (unit assumed); for body weight, day 7: day 7, in g (unit assumed); for body weight, day 14: day 14, in g (unit assumed); for body weight, day 21: day 21, in g (unit assumed); for body weight, day 28: day 28, in g (unit assumed)
# Outline: as §1
# [4] = system: streptozotocin-induced diabetic Wistar rats; experiment: lipid profile in streptozotocin-induced diabetes; format: in vivo, Wistar albino rats; settings: STZ-diabetic rats
# Outline: (§2)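 STZ-diabetic Wistar rats (n = 8 per group) received test compound at 10 or 20 mg/kg p.o., or glibenclamide 500 μg/kg p.o., once daily for 28 days; controls received vehicle. On day 28, rats were anesthetised with pentobarbital sodium (35 mg/kg) and blood was drawn by cardiac puncture. Serum ALP, SGPT, SGOT, LDL, HDL, TG, total cholesterol, creatinine and insulin were measured. Means ± SEM, one-way ANOVA with Dunnett's test.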
# [5] = system: overnight fasted normal rats; experiment: oral glucose tolerance test; format: in vivo, Wistar albino rats; settings: OGTT, glucose 3 g/kg oral
# [6] = system: Balb/C mice; experiment: acute toxicity study in mice; format: in vivo; settings: for mortality: maximum oral dose of 2000 mg/kg (b.w.); for toxic effects (diarrhea, convulsions, lethargy, sleeping, salivation, tremor): oral up to 2000 mg/kg, observed daily for 2 weeks
# Outline: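 Two-phase modified Lorke protocol in Balb/C mice (20–25 g), four per group. Phase 1: control given Tween-80 (2%); other groups received oral test compound at 100, 500 or 1000 mg/kg. Phase 2: oral doses of 1250, 1500 and 2000 mg/kg. Animals observed for the first 24 h, then daily for 2 weeks for diarrhea, convulsions, lethargy, sleeping, salivation and tremors, with mortality monitored.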
# [7] = system: streptozotocin-induced diabetic Wistar rats; experiment: serum profile; format: in vivo, Wistar albino rats; settings: STZ-diabetic rats; for (ALP) IU / (SGOT) IU / (SGPT) IU: serum
# Outline: as §2
# [8] = 10 mg/kg p.o. once daily, day 28, 10 mg/kg
# [9] = 20 mg/kg p.o. once daily, day 28, 20 mg/kg
# Chain of α-glucosidase (P53341 whole entry): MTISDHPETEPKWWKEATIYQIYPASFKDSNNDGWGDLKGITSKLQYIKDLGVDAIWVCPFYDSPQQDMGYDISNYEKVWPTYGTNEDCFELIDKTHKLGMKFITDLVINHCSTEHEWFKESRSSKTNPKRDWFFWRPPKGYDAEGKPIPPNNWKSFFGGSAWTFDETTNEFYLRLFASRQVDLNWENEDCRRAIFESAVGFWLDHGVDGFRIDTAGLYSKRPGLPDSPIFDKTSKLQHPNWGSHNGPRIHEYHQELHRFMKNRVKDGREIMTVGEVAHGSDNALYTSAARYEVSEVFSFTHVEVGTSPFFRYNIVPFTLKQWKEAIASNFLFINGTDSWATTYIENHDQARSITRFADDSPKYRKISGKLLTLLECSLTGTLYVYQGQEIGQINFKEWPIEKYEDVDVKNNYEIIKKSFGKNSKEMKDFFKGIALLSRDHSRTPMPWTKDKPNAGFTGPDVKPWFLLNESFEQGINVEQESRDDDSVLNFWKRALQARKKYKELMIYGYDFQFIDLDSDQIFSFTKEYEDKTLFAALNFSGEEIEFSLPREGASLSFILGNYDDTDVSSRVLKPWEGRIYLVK
substance,measurement,setting,value
"2-(4-Fluorophenyl)-4-(p-tolyl)-2,3-dihydrobenzo[b][1,5]thiazepine [13B]",IC50,[1],3.28 ± 0.19 µM
same,"blood glucose level, day 1",[2]; 10 mg/kg p.o. once daily,370.81 ± 4.79 mg/dL
same,"blood glucose level, day 7",[2]; 10 mg/kg p.o. once daily,289.89 ± 4.33 mg/dL
same,"blood glucose level, day 14",[2]; 10 mg/kg p.o. once daily,200.33 ± 4.57 mg/dL
same,"blood glucose level, day 21",[2]; 10 mg/kg p.o. once daily,149.30 ± 4.56 mg/dL
same,"blood glucose level, day 28",[2]; [8],132.98 ± 4.33 mg/dL
same,"blood glucose level, day 1",[2]; 20 mg/kg p.o. once daily,375.31 ± 5.01 mg/dL
same,"blood glucose level, day 7",[2]; 20 mg/kg p.o. once daily,230.71 ± 4.88 mg/dL
same,"blood glucose level, day 14",[2]; 20 mg/kg p.o. once daily,163.68 ± 4.37 mg/dL
same,"blood glucose level, day 21",[2]; 20 mg/kg p.o. once daily,120.72 ± 4.11 mg/dL
same,"blood glucose level, day 28",[2]; [9],108.42 ± 3.98 mg/dL
same,"body weight, day 1",[3]; 10 mg/kg,186.6 ± 4.70
same,"body weight, day 7",[3]; 10 mg/kg,183.4 ± 4.15
same,"body weight, day 14",[3]; 10 mg/kg,186.3 ± 4.22
same,"body weight, day 21",[3]; 10 mg/kg,180.1 ± 4.12
same,"body weight, day 28",[3]; 10 mg/kg,177.3 ± 4.40
same,"body weight, day 1",[3]; 20 mg/kg,193.6 ± 4.21
same,"body weight, day 7",[3]; 20 mg/kg,187.2 ± 4.81
same,"body weight, day 14",[3]; 20 mg/kg,191.1 ± 4.14
same,"body weight, day 21",[3]; 20 mg/kg,187.8 ± 3.99
same,"body weight, day 28",[3]; 20 mg/kg,185.7 ± 4.79
same,HDL,[4]; 10 mg/kg for 28 days,46.29 ± 2.01 mg/dL
same,LDL,[4]; 10 mg/kg for 28 days,127.81 ± 4.39 mg/dL
same,TG,[4]; 10 mg/kg for 28 days,142.93 ± 4.21 mg/dL
same,total CH,[4]; 10 mg/kg for 28 days,148.67 ± 4.11 mg/dL
same,HDL,[4]; 20 mg/kg for 28 days,56.08 ± 2.63 mg/dL
same,LDL,[4]; 20 mg/kg for 28 days,108.91 ± 4.11 mg/dL
same,TG,[4]; 20 mg/kg for 28 days,114.81 ± 4.41 mg/dL
same,total CH,[4]; 20 mg/kg for 28 days,134.21 ± 4.77 mg/dL
same,"blood glucose level, 0 min",[5]; dose 10 mg/kg,104.80 ± 4.97 mg/dL
same,"blood glucose level, 30 min",[5]; dose 10 mg/kg,120.04 ± 5.04 mg/dL
same,"blood glucose level, 60 min",[5]; dose 10 mg/kg,118.31 ± 4.65 mg/dL
same,"blood glucose level, 90 min",[5]; dose 10 mg/kg,109.81 ± 4.56 mg/dL
same,"blood glucose level, 120 min",[5]; dose 10 mg/kg,113.93 ± 4.67 mg/dL
same,"blood glucose level, 0 min",[5]; dose 20 mg/kg,103.79 ± 5.12 mg/dL
same,"blood glucose level, 30 min",[5]; dose 20 mg/kg,116.81 ± 4.31 mg/dL
same,"blood glucose level, 60 min",[5]; dose 20 mg/kg,114.98 ± 4.34 mg/dL
same,"blood glucose level, 90 min",[5]; dose 20 mg/kg,110.21 ± 3.91 mg/dL
same,"blood glucose level, 120 min",[5]; dose 20 mg/kg,110.04 ± 4.81 mg/dL
same,mortality,[6],no mortality
same,"toxic effects (diarrhea, convulsions, lethargy, sleeping, salivation, tremor)",[6],no toxic effects
same,insulin level,[7]; 10 mg/kg for 28 days,0.696 ± 0.29 ng/mL
same,serum creatinine,[7]; 10 mg/kg for 28 days,0.76 ± 0.39 mg/dL
same,(ALP) IU,[7]; 10 mg/kg for 28 days,208.96 ± 4.22 IU
same,(SGOT) IU,[7]; 10 mg/kg for 28 days,25.41 ± 2.18 IU
same,(SGPT) IU,[7]; 10 mg/kg for 28 days,24.76 ± 2.81 IU
same,insulin level,[7]; 20 mg/kg for 28 days,0.705 ± 0.31 ng/mL
same,serum creatinine,[7]; 20 mg/kg for 28 days,0.70 ± 0.33 mg/dL
same,(ALP) IU,[7]; 20 mg/kg for 28 days,201.80 ± 4.71 IU
same,(SGOT) IU,[7]; 20 mg/kg for 28 days,22.09 ± 2.21 IU
same,(SGPT) IU,[7]; 20 mg/kg for 28 days,22.03 ± 2.78 IU
"N,N-Dimethyl-4-(4-(p-tolyl)-2,3-dihydrobenzo[b][1,5]thiazepin-2-yl)aniline [14B]",IC50,[1],3.34 ± 0.27 µM
same,"blood glucose level, day 1",[2]; 10 mg/kg p.o. once daily,369.82 ± 4.12 mg/dL
same,"blood glucose level, day 7",[2]; 10 mg/kg p.o. once daily,294.04 ± 4.67 mg/dL
same,"blood glucose level, day 14",[2]; 10 mg/kg p.o. once daily,196.39 ± 4.12 mg/dL
same,"blood glucose level, day 21",[2]; 10 mg/kg p.o. once daily,151.11 ± 4.39 mg/dL
same,"blood glucose level, day 28",[2]; [8],134.20 ± 4.21 mg/dL
same,"blood glucose level, day 1",[2]; 20 mg/kg p.o. once daily,370.33 ± 3.98 mg/dL
same,"blood glucose level, day 7",[2]; 20 mg/kg p.o. once daily,231.69 ± 5.20 mg/dL
same,"blood glucose level, day 14",[2]; 20 mg/kg p.o. once daily,158.26 ± 4.67 mg/dL
same,"blood glucose level, day 21",[2]; 20 mg/kg p.o. once daily,127.21 ± 4.81 mg/dL
same,"blood glucose level, day 28",[2]; [9],109.71 ± 4.23 mg/dL
same,"body weight, day 1",[3]; 10 mg/kg,188.5 ± 4.07
same,"body weight, day 7",[3]; 10 mg/kg,186.8 ± 4.39
same,"body weight, day 14",[3]; 10 mg/kg,187.1 ± 4.33
same,"body weight, day 21",[3]; 10 mg/kg,181.6 ± 4.21
same,"body weight, day 28",[3]; 10 mg/kg,179.3 ± 4.41
same,"body weight, day 1",[3]; 20 mg/kg,189.1 ± 4.19
same,"body weight, day 7",[3]; 20 mg/kg,188.5 ± 4.21
same,"body weight, day 14",[3]; 20 mg/kg,189.2 ± 4.66
same,"body weight, day 21",[3]; 20 mg/kg,183.4 ± 4.18
same,"body weight, day 28",[3]; 20 mg/kg,182.5 ± 4.58
same,HDL,[4]; 10 mg/kg for 28 days,45.25 ± 2.15 mg/dL
same,LDL,[4]; 10 mg/kg for 28 days,129.08 ± 4.06 mg/dL
same,TG,[4]; 10 mg/kg for 28 days,144.11 ± 4.39 mg/dL
same,total CH,"[4]; 10 mg/kg for 28 days, 10 mg/kg",149.08 ± 4.12 mg/dL
same,HDL,[4]; 20 mg/kg for 28 days,55.21 ± 2.66 mg/dL
same,LDL,[4]; 20 mg/kg for 28 days,110.41 ± 3.90 mg/dL
same,TG,[4]; 20 mg/kg for 28 days,115.24 ± 4.13 mg/dL
same,total CH,"[4]; 20 mg/kg for 28 days, 20 mg/kg",135.11 ± 4.02 mg/dL
same,"blood glucose level, 0 min",[5]; dose 10 mg/kg,104.21 ± 4.67 mg/dL
same,"blood glucose level, 30 min",[5]; dose 10 mg/kg,124.02 ± 4.01 mg/dL
same,"blood glucose level, 60 min",[5]; dose 10 mg/kg,119.33 ± 4.63 mg/dL
same,"blood glucose level, 90 min",[5]; dose 10 mg/kg,114.98 ± 4.03 mg/dL
same,"blood glucose level, 120 min",[5]; dose 10 mg/kg,116.49 ± 4.71 mg/dL
same,"blood glucose level, 0 min",[5]; dose 20 mg/kg,103.87 ± 4.18 mg/dL
same,"blood glucose level, 30 min",[5]; dose 20 mg/kg,119.61 ± 4.55 mg/dL
same,"blood glucose level, 60 min",[5]; dose 20 mg/kg,116.20 ± 4.78 mg/dL
same,"blood glucose level, 90 min",[5]; dose 20 mg/kg,112.69 ± 4.11 mg/dL
same,"blood glucose level, 120 min",[5]; dose 20 mg/kg,111.61 ± 4.97 mg/dL
same,mortality,[6],no mortality
same,"toxic effects (diarrhea, convulsions, lethargy, sleeping, salivation, tremor)",[6],no toxic effects
same,insulin level,[7]; 10 mg/kg for 28 days,0.690 ± 0.27 ng/mL
same,serum creatinine,[7]; 10 mg/kg for 28 days,0.75 ± 0.36 mg/dL
same,(ALP) IU,[7]; 10 mg/kg for 28 days,210.98 ± 4.39 IU
same,(SGOT) IU,[7]; 10 mg/kg for 28 days,25.56 ± 2.18 IU
same,(SGPT) IU,[7]; 10 mg/kg for 28 days,25.08 ± 2.78 IU
same,insulin level,[7]; 20 mg/kg for 28 days,0.697 ± 0.34 ng/mL
same,serum creatinine,[7]; 20 mg/kg for 28 days,0.72 ± 0.30 mg/dL
same,(ALP) IU,[7]; 20 mg/kg for 28 days,203.51 ± 4.34 IU
same,(SGOT) IU,[7]; 20 mg/kg for 28 days,22.20 ± 2.21 IU
same,(SGPT) IU,[7]; 20 mg/kg for 28 days,22.82 ± 2.91 IU
